Experimental data from ChEMBL document CHEMBL1821604, “Anticancer activity and cDNA microarray studies of a (RS)-1,2,3,5-tetrahydro-4,1-benzoxazepine-3-yl]-6-chloro-9H-purine, and an acyclic (RS)-O,N-acetalic 6-chloro-7H-purine” (Eur J Med Chem, 2011).

How the values were obtained:
[1] = Therapeutic index, ratio of IC50 for human MCF10A cells to IC50 for human MCF7 cells; format: cell-based; details: MCF10A cells (normal) versus MCF7 cells (cancer), read-out: Ratio IC50
Summary of the method: (§1)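 Each cell line grown in DMEM with 10% FBS, 37 °C, 5% CO₂. Cells seeded and allowed 24 h, then drug added in medium (≤0.1% v/v DMSO). Medium and drug renewed at day 3, cells kept 3 more days. Sulforhodamine-B read at 492 nm. IC₅₀ taken from semilog dose-response curves by linear interpolation, triplicate wells, at least twice. Index = IC₅₀ normal line / IC₅₀ cancer line.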

MCF-10A = experiment: Cytotoxicity against human MCF10A cells after 6 days by SRB colorimetric assay; format: cell-based; details: 144 h
HT-29 = experiment: Cytotoxicity against human HT-29 cells after 6 days by SRB colorimetric assay; format: functional, cell-based; details: HT-29, 144 h
[2] = Therapeutic index, ratio of IC50 for rat IEC-6 cells to IC50 for human HT-29 cells; format: cell-based; details: IEC-6 cells (normal) versus HT-29 cells (cancer), read-out: Ratio IC50; summary of the method: as §1
[3] = Cytotoxicity against rat IEC-6 cells after 6 days by SRB colorimetric assay; format: cell-based; details: IEC-6, 144 h
MCF7 = experiment: Induction of apoptosis in human MCF7 cells at IC50 after 48 hrs using annexin V-FITC staining by flow cytometry; format: functional

SMILES	selectivity ratio [1]	IC50 (MCF-10A) [nM]	IC50 (HT-29) [nM]	selectivity ratio [2]	IC50 [3] [nM]	Activity (MCF7) [%]
O=c1[nH]cc(F)c(=O)[nH]1 [FLUOROURACIL]	0.17	730	1080	0.61	660	–
CC(=O)O[C@H]1C(=O)[C@@]2(C)[C@H]([C@H](OC(=O)c3ccccc3)[C@]3(O)C[C@H](OC(=O)[C@H](O)[C@@H](NC(=O)c4ccccc4)c4ccccc4)C(C)=C1C3(C)C)[C@]1(OC(C)=O)CO[C@@H]1C[C@@H]2O [PACLITAXEL]	–	–	–	–	–	43
